# Columns and labels:
# [1] = molecular target: T1, Nociceptin receptor (Homo sapiens, UniProt P41146); assay: Binding affinity at human ORL1 receptor was determined by using [125I]nociceptin radioligand in Chinese hamster ovary (CHO) cell membranes at a concentration of 23 pM
# Procedure, shortened: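 Competition binding against [125I]Nociceptin on membranes of CHO cells expressing human ORL1; Ki derived; means of 2–3 independent determinations.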
# [2] = molecular target: T2, Delta-type opioid receptor (Homo sapiens, UniProt P41143); assay: Binding affinity at human opioid receptor delta 1 was determined by using [3H]diprenorphine radioligand in CHO cell membranes at a concentration of 0.8 nM
# T2 sequence (P41143 whole entry): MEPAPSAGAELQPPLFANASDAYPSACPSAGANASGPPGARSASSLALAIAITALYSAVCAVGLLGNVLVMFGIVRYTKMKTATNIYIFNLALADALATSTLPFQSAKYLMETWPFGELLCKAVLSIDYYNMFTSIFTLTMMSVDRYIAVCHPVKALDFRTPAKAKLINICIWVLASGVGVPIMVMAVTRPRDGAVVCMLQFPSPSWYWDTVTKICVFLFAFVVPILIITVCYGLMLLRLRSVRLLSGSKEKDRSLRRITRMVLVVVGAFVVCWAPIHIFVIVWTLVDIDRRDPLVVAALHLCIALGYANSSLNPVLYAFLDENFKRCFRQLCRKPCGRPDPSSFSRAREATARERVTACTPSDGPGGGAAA
# Procedure, shortened: (§1)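 Ki from competition binding with [3H]diprenorphine on membranes of CHO cells expressing the respective human opioid receptor; means of 2–3 independent determinations.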
# [3] = molecular target: Mu-type opioid receptor (Homo sapiens, UniProt P35372); assay: Binding affinity at human opioid receptor mu 1 was determined by using [3H]diprenorphine radioligand in CHO cell membranes at a concentration of 0.12 nM; procedure, shortened: as §1
# Mu-type opioid receptor, sequence (P35372 whole entry): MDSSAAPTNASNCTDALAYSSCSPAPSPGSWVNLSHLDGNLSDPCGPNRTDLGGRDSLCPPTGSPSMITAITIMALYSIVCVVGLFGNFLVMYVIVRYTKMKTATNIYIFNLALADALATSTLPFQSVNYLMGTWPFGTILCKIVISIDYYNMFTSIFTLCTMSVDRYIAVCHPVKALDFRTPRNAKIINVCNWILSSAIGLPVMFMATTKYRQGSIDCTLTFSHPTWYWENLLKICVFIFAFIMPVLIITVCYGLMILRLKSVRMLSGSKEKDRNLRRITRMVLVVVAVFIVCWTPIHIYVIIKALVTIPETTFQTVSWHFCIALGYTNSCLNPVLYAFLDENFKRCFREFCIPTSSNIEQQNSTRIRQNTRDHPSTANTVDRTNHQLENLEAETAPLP
# [4] = molecular target: T1, Nociceptin receptor; assay: Functional [35S]GTP-gamma-S, binding for human ORL1 receptor carried out in CHO cell membranes.; type: cell-based; details: filed as agonist
# Procedure, shortened: (§2)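 [35S]GTPγS binding on membranes of CHO cells expressing human ORL1, 1 h incubation before assay start. Agonist: raises [35S]GTPγS binding. Antagonist: no effect on basal binding but blocks the Nociceptin-induced rise.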
# [5] = molecular target: Kappa-type opioid receptor (Homo sapiens, UniProt P41145); assay: Binding affinity at human opioid receptor kappa 1 was determined by using [3H]diprenorphine radioligand in CHO cell membranes at a concentration of 0.31 nM; procedure, shortened: as §1
# Kappa-type opioid receptor, sequence (P41145 whole entry): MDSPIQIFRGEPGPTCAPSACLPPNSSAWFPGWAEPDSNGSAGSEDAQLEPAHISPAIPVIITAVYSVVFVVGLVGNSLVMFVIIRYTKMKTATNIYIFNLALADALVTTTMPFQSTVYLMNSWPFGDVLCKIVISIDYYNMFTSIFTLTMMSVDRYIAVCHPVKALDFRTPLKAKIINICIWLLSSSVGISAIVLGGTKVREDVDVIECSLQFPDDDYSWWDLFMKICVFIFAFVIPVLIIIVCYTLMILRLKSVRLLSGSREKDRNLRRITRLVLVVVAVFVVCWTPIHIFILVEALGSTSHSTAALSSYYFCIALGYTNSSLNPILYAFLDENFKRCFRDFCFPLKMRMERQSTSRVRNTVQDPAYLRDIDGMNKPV
# [6] = molecular target: T1, Nociceptin receptor; assay: Compound was evaluated for functional [35S]GTP-gamma-S, binding for human ORL1 receptor carried out in CHO cell membranes; Compound acts as Agonist; type: cell-based; details: filed as agonist; procedure, shortened: as §2
# [7] = molecular target: T1, Nociceptin receptor; assay: Concentration of compound that inhibits the binding of human ORL1 receptor in CHO cell membranes in the presence of [125I]nociceptin radioligand at a concentration of 10 uM
# [8] = molecular target: T1, Nociceptin receptor; assay: Compound was evaluated for functional [35S]GTP-gamma-S, binding for human ORL1 receptor carried out in CHO cell membranes; Compound acts as Antagonist; type: cell-based; details: filed as antagonist; procedure, shortened: as §2
# [9] = molecular target: T2, Delta-type opioid receptor; assay: Binding affinity at human Opioid receptor delta 1 was determined by using [3H]diprenorphine radioligand in CHO cell membranes at a concentration of 0.8 nM; procedure, shortened: as §1
# T1 sequence (P41146 whole entry): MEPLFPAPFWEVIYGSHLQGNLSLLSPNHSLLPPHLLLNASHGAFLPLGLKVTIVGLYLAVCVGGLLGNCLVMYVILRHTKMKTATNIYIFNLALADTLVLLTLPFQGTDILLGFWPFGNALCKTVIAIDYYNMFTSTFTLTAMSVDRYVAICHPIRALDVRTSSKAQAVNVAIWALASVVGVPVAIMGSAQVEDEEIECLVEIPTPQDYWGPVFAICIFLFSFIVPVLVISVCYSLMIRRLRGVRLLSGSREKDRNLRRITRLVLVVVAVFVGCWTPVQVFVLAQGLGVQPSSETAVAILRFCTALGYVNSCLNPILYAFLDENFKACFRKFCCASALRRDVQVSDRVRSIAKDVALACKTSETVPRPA
Ki [1] [nM],Ki [2] [nM],Ki [3] [nM],Activity [4],Ki [5] [nM],Activity [6],inhibition [7] [%],Activity [8],Ki [9] [nM],Structure (SMILES)
2590,,,,,,,,,N[C@H](c1cccc(Cl)c1)[C@@H]1CCN1C(c1cccc(C(F)(F)F)c1)c1cccc(C(F)(F)F)c1
30,8050,1810,Agonist,3430,,,,,CCCCC(c1ccccc1)N1CC[C@H]1[C@H](N)c1cccc(Cl)c1 (stereo not given in full)
14,3310,516,Agonist,641,,,,,N[C@H](c1cccc(C(F)(F)F)c1)[C@H]1CCN1C(c1ccccc1)c1ccccc1
,,,Agonist,,,,,,N[C@@H](c1cccc(C(F)(F)F)c1)[C@@H]1CCN1C(c1ccccc1)c1ccccc1 (stereo in doubt; (+)-1a) [listing 1 of 2 here]
367,10100,4130,,2940,,,,,CCCC(c1ccccc1)N1CC[C@H]1[C@@H](N)c1cccc(Cl)c1 (stereo not given in full)
1140,5010,801,,1840,,,,,Cc1ccc(C(c2ccc(C)cc2)N2CC[C@H]2[C@H](N)c2cccc(Cl)c2)cc1
7220,7720,5400,,2770,,,,,N[C@@H](c1ccc(Oc2ccccc2)cc1)[C@@H]1CCN1C(c1ccccc1)c1ccccc1
420,2710,7160,Agonist,6040,,,,,N[C@H](c1cccc(Cl)c1)[C@@H]1CCN1C(c1cccc(Cl)c1)c1cccc(Cl)c1
236,11000,6090,,3570,,,,,N[C@@H](c1cccc(C(F)(F)F)c1)[C@@H]1CCN1C(c1ccccc1)c1ccccc1 (stereo in doubt; (+)-1a) [listing 2 of 2 here]
680,12300,4700,,4120,,,,,CCCCC(c1cccc(F)c1)N1CC[C@H]1[C@@H](N)c1cccc(Cl)c1 (stereo not given in full)
198,2920,865,,1340,,,,,COc1ccc([C@H](N)[C@@H]2CCN2C(c2ccccc2)c2ccccc2)cc1
49,11200,3980,,4220,Agonist,,,,CCCCC(c1cc(F)cc(F)c1)N1CC[C@H]1[C@H](N)c1cccc(Cl)c1 (stereo not given in full)
105,9530,4250,Agonist,4010,,,,,N[C@@H](c1cc(F)cc(F)c1)[C@@H]1CCN1C(c1ccccc1)c1ccccc1
3220,5010,3450,,3250,,,,,N[C@H](c1cccc(Cl)c1)[C@@H]1CCN1C(c1ccc(Cl)cc1)c1ccc(Cl)cc1
,,,,,,3,,,Cc1cccc([C@H](N)[C@@H]2CCN2C(c2ccccc2)c2ccccc2)c1
2530,4990,2500,,1480,,,,,N[C@H](c1cccc(Cl)c1)[C@@H]1CCN1C(c1ccc(Br)cc1)c1ccc(Br)cc1
64,4790,4320,Agonist,3530,,,,,N[C@H](c1cccc(Cl)c1)[C@@H]1CCN1C(c1cccc(F)c1)c1cccc(F)c1
58,634,152,Agonist,150,,,,,Cc1ccc([C@H](N)[C@@H]2CCN2C(c2ccccc2)c2ccccc2)cc1F
37,8340,1650,,1230,,,,,N[C@@H](c1cccc(Cl)c1)[C@@H]1CCN1C(c1ccccc1)c1ccccc1

Ki [1] [nM],Ki [2] [nM],Ki [3] [nM],Activity [4],Ki [5] [nM],Activity [6],inhibition [7] [%],Activity [8],Ki [9] [nM],Structure (SMILES)
684,7430,2180,,2240,,,,,N[C@H](c1cccc(Cl)c1)[C@@H]1CCN1C(c1ccc(F)cc1)c1ccc(F)cc1
26,8710,1600,Agonist,2130,,,,,CCCCC(c1cccc(F)c1)N1CC[C@H]1[C@H](N)c1cccc(Cl)c1 (stereo not given in full)
772,7580,2150,,3910,,,,,CCCCCC(c1ccccc1)N1CC[C@H]1[C@@H](N)c1cccc(Cl)c1 (stereo not given in full)
570,22400,8070,,13100,,,,,CCC(c1ccccc1)N1CC[C@H]1[C@@H](N)c1cccc(Cl)c1 (stereo not given in full)
745,8820,2250,,3680,,,,,CCCCC(c1ccccc1)N1CC[C@H]1[C@@H](N)c1cccc(Cl)c1 (stereo not given in full)
1020,4980,1590,,1940,,,,,CCCCCCC(c1ccccc1)N1CC[C@H]1[C@@H](N)c1cccc(Cl)c1 (stereo not given in full)
79,16500,6020,Agonist,7170,,,,,CCCC(c1ccccc1)N1CC[C@H]1[C@H](N)c1cccc(Cl)c1 (stereo not given in full)
94,22400,7220,Agonist,7720,,,,,CCC(c1ccccc1)N1CC[C@H]1[C@H](N)c1cccc(Cl)c1 (stereo not given in full)
1340,31800,9670,,4260,,,,,CCCCC(CCCC)N1CC[C@H]1[C@@H](N)c1cccc(Cl)c1
34,5960,1940,,2990,,,,,CCCCCC(c1ccccc1)N1CC[C@H]1[C@H](N)c1cccc(Cl)c1 (stereo not given in full)
94,1860,488,,660,,,,,Cc1ccc([C@H](N)[C@@H]2CCN2C(c2ccccc2)c2ccccc2)cc1
152,1440,586,Agonist,607,,,,,N[C@@H](c1ccc(Cl)cc1)[C@@H]1CCN1C(c1ccccc1)c1ccccc1
,,,Agonist,,,,,,N[C@@H](c1cccc(C(F)(F)F)c1)[C@@H]1CCN1C(c1ccccc1)c1ccccc1 (stereo in doubt; (+\-)-1) [listing 1 of 2 here]
191,2920,1770,Agonist,997,,,,,N[C@@H](c1cccc(F)c1)[C@@H]1CCN1C(c1ccccc1)c1ccccc1
347,9370,5550,,6490,,,,,CCCCC(c1cc(F)cc(F)c1)N1CC[C@H]1[C@@H](N)c1cccc(Cl)c1 (stereo not given in full)
185,,1490,,2860,,,Antagonist,3910,CCCCCCC(c1ccccc1)N1CC[C@H]1[C@H](N)c1cccc(Cl)c1 (stereo not given in full)
1060,39100,10600,,4100,,,,,CC(c1ccccc1)N1CC[C@H]1[C@@H](N)c1cccc(Cl)c1 (stereo not given in full)
31,6090,1970,,1630,,,,,N[C@@H](c1cccc(C(F)(F)F)c1)[C@@H]1CCN1C(c1ccccc1)c1ccccc1 (stereo in doubt; (+\-)-1) [listing 2 of 2 here]
,,,,,,45,,,COc1cccc([C@H](N)[C@@H]2CCN2C(c2ccccc2)c2ccccc2)c1

# From ChEMBL document CHEMBL1134945, “Synthesis and structure-activity relationships of aminoalkylazetidines as ORL1 receptor ligands” (Bioorg Med Chem Lett, 2002)
